Among the data in ChEMBL document CHEMBL3232958, “Antiproliferative and uncoupling effects of delocalized, lipophilic, cationic gallic acid derivatives on cancer cell lines. Validation in vivo in singenic mice” (J Med Chem, 2014) are Activity, TGI and IC50 values, retold here.

Data set [1] concerns TA3-MTX-R. In words: Induction of mitochondrial swelling in mouse TA3-MTX-R cell mitochondria at 0.05 to 0.20 mM by UV/vis spectrophotometer analysis. The data set is classed as functional.
The test system of data set [2] is TA3-MTX-R. The data set is described as follows: Induction of mitochondrial swelling in mouse TA3-MTX-R cell mitochondria at 0.15 mM by UV/vis spectrophotometer analysis in presence of N-acetylcysteine. In kind it is functional.
For data set [3], the system named is Mus musculus. The data set is described as follows: Toxicity in mouse TA3/Ha cells allografted CAF1-Jax mouse syngenic model at 10 mg/kg, ip administered every 48 hrs of 30 days. The data set is classed as organism-based. The arrangement: dose 10 mg/kg, route intraperitoneal. Conditions: in vivo. A digest of the protocol:
(§1)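 Adult male CAF1-Jax mice; 1.0 × 10^6 TA3/Ha cells in 0.1 mL 0.9% NaCl injected subcutaneously into the back. 10 mg/kg given ip every 48 h for 30 days to groups of six mice; controls received vehicle. Tumor diameters measured three times weekly; volume = (max diameter)(min diameter)²/2. Two independent experiments.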

Data set [4] relates to TA3/Ha. The data set is described as follows: Induction of mitochondrial swelling in mouse TA3/Ha cell mitochondria at 0.15 mM by UV/vis spectrophotometer analysis in presence of dithiothreitol. In kind it is functional. The method, boiled down: (§2)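 Same swelling set-up with TA3/Ha mitochondria at 0.15 mM cation, in the presence of NEM, DTT or NAC. Mean ± SEM of at least three experiments, ANOVA with Bonferroni test.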

Data set [5] deals with TA3/Ha. The data set is described as follows: Antitumor activity against mouse TA3/Ha cells allografted in CAF1-Jax mouse syngenic model assessed as inhibition of tumor growth at 10 mg/kg, ip administered every 48 hrs of 30 days. In kind it is functional, organism-based. The arrangement: dose 10 mg/kg. The method, boiled down:
as §1

Data set [6] relates to TA3/Ha. The data set is described as follows: Induction of mitochondrial swelling in mouse TA3/Ha cell mitochondria at 0.15 mM by UV/vis spectrophotometer analysis in presence of N-acetylcysteine. In kind it is functional. The method, boiled down:
as §2

Data set [7] is described as follows: Cytotoxicity against mouse multidrug-resistant TA3-MTX-R cells after 48 hrs by neutral red assay. In kind it is functional, cell-based. A digest of the protocol:
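Neutral red uptake after 48 h exposure at 37 °C, 5% CO2. Seeding: 1 × 10^5 cells/mL for TA3, TA3-MTX-R and CCRF-CEM; 4 × 10^4 cells/mL for MM3MG. Dye at 100 μg/mL for 2 h, then ethanol/acetic acid extraction and absorbance at 540 nm. IC50 from variable-slope sigmoidal dose–response fit; at least three independent experiments in triplicate, mean ± SEM.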

The subject of data set [8] is TA3/Ha (Mus musculus). In words: Induction of mitochondrial swelling in mouse TA3/Ha cell mitochondria at 0.15 mM by UV/vis spectrophotometer analysis in presence of dithiothreitol.
Data set [9] has as its system TA3/Ha. The data set is described as follows: Antitumor activity against mouse TA3/Ha cells allografted in CAF1-Jax mouse syngenic model assessed as increase of host survival at 10 mg/kg, ip administered every 48 hrs of 30 days. In kind it is functional, organism-based. Also noted: dose 10 mg/kg.

Active and inactive are the calls of the source. No cut-off for these calls is given here.

As to `O=C(OCCCCCCCCCC[P+](c1ccccc1)(c1ccccc1)c1ccccc1)c1cc(O)c(O)c(O)c1.[Br-]`, the result in data set [1], in data set [2] and in data set [9] was Active. Also, the Activity result in data set [3] is “Non-toxic”. In addition, the outcome in [4], in data set [6] and in data set [8] was inactive. In addition, the TGI entry in data set [5] was “Active”. This compound registered an IC50 in [7] of 380 nM.

A word on the IC50: it is the concentration that gives 50% inhibition. A higher IC50 goes with weaker potency in that assay.
